# Screening results as filed in PubChem.
# NSD2 inh: NSD2 (human) methyltransferase inhibition; O96028; NSD2 peptide methylation, AlphaScreen, 120 min; inhibition, % at 12.5 µM; hit rate 0.54% among 310,000; AID 743445; in the data active = inhibition above about 50%
# UHRF1 MBD2 ctr: UHRF1 methyl-DNA binding inhibition. Q96T88. UHRF1 binding to methylated oligo, TR-FRET. inhibition, % at 4.4 µM. hit rate 0.75% among 370,000. AID 687016; in the data active = inhibition above about 21%;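 note: UHRF1 SRA domain binding a hemimethylated CpG hairpin DNA probe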
# Casp6 inh: inhibitors of human caspase-6 | P55212 | hit rate 0.53% among 350,000 | purified caspase-6, Z-VEID-R110 cleavage fluorescence | inhibition, % at 12.5 µM;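 active = mean inhibition across replicates at least about 35%, with every replicate also reaching that limit, limit read from the data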
# TDP2 absorb: blocks human TDP2 phosphodiesterase activity. O95551. recombinant TDP2, T5PNP hydrolysis, p-nitrophenol absorbance 415 nm. inhibition, % at 12.8 µM. hit rate 0.34% among 370,000;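 active = inhibition above the mean of all tested compounds plus 3 SD, set per campaign, cut at about 25% in these data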
#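 Test system: Human TDP2 enzyme | Reagent: 5 mM T5PNP | Compound dosing: 12.8 µM single point, 1% DMSO | Incubation: Enzyme reaction with compound for 2 h at 37 °C | Technique: p-Nitrophenol epi absorbance | Read-out: % inhibition relative to enzyme-containing and enzyme-free wells | Benchmarks: High control without enzyme, low control DMSO plus TDP2 | Replicates: Singlicate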
# MBD2 inh: MBD2-methylated oligo binding inhibition. Q9UBB5. TR-FRET, MBD2 binding to methylated oligonucleotide. inhibition, % at 4.4 µM. hit rate 0.31% among 370,000. AID 686964; in the data active = inhibition above about 13%
# Target sequence (Q9UBB5 whole entry, looked up): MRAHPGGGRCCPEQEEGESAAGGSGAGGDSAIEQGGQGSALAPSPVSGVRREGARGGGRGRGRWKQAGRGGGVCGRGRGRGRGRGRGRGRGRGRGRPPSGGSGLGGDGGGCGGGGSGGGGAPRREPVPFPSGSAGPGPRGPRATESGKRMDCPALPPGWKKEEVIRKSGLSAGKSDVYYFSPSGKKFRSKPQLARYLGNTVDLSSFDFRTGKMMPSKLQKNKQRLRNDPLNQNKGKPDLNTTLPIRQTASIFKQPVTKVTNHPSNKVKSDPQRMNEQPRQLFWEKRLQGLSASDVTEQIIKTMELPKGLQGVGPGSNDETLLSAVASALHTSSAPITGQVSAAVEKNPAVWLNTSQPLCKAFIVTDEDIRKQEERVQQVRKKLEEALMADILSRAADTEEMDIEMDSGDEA
# LEDGF integ inh: blocks HIV-1 LEDGF/p75-dependent DNA integration | TR-FRET IN-LEDGF/p75 DNA integration, Eu/Cy5 | inhibition, % at 3.7 µM | hit rate 0.64% among 370,000;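 active = inhibition above the screen-wide mean plus 3 SD, cut at about 13% in these data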;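 note: signal is the Cy5 over europium emission ratio at 671 and 618 nm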
# TDP2 confirm: confirmation of human TDP2 inhibitors; AID 743263; inhibition, % at 12.8 µM; shares compounds with TDP2 absorb; recombinant human TDP2, absorbance read-out; hit rate 22% among 1,100; in the data active = inhibition above about 25%
# A number is an active result; n = inactive; x = no result shown. Compounds with a hit are over-represented: about 1.9% of the library has one in this group of screens.
SMILES,NSD2 inh,UHRF1 MBD2 ctr,Casp6 inh,TDP2 absorb,MBD2 inh,LEDGF integ inh,TDP2 confirm
COCC(=O)N1CCC2(CC1)CN(Cc1cc(F)ccc1F)[C@H](CO)c1c2c2ccc(OC)cc2n1C,x,x,n,x,x,x,x
CC(C)NC(=O)N(C)C[C@@H]1OCCCC[C@@H](C)Oc2ccc(NC(=O)C3CCCCC3)cc2C(=O)N([C@H](C)CO)C[C@H]1C,x,x,n,x,x,x,x
CC(C)c1ccc(NC(=O)NCc2ccccn2)cc1,n,n,n,52.2,n,n,n
CC(C)COC(=O)N(C)C[C@H]1OCc2ccccc2-c2c(n(C)c3ccccc23)C(=O)N([C@H](C)CO)C[C@@H]1C,x,x,n,x,x,x,x
O=C(Cc1ccccn1)NCC[C@@H]1CC[C@@H](NS(=O)(=O)c2ccccc2)[C@H](CO)O1,x,x,n,x,x,x,x
N#Cc1ccccc1NC(=O)CSc1n[nH]c(-c2ccco2)n1,n,n,n,32.3,n,n,n
c1ccc(-c2nc(-n3ccnc3)nc(-n3ccnc3)n2)cc1,n,n,x,n,n,n,x
COc1ccccc1-c1cnc2c(c1)C(=O)N([C@H](C)CO)C[C@H](C)[C@H](CN(C)Cc1cncnc1)O2,x,x,n,x,x,x,x
C[C@H]1CCCCO[C@H](CN(C)C(=O)c2ccccc2)[C@@H](C)CN([C@@H](C)CO)C(=O)c2cc(NS(=O)(=O)c3ccc(Cl)cc3)ccc2O1,x,x,n,x,x,x,x
Cc1ccc(CN2CCSCC2)cc1,n,n,n,26.0,n,n,n
O=C(Cn1cnc([N+](=O)[O-])c1)Nc1ccc(F)c(Cl)c1,n,n,n,28.6,n,n,n
CCCN1CCN(C(=O)c2ccc(F)c(S(=O)(=O)N3CCOCC3)c2)CC1,n,n,n,39,n,n,n
O=C(COc1ccc(F)cc1Cl)Nc1cc(S(=O)(=O)N2CCOCC2)ccc1N1CCCCC1,n,n,n,n,n,n,x
Cc1ccc2nc(-c3ccc4c(c3)NC(=O)CO4)cn2c1,n,n,n,24.9,n,n,n
O=C1NC(=O)/C(=C/c2ccc(-c3cc(C(=O)O)ccc3Cl)o2)S1,n,n,n,32.5,n,n,n
O=C(C[C@@H]1CC[C@@H]2[C@H](COC[C@@H](O)CN2Cc2cc(F)cc(F)c2)O1)NC1CCC1,x,x,n,x,x,x,x
COC1=C(Nc2ccc(C)cc2)C(=O)c2ccccc2C1=O,77.6,n,n,55.0,n,n,n
COC(=O)c1cccc(C(=O)N2CCCC(C(=O)c3cccc(OC(C)C)c3)C2)c1 (configuration not stated),n,n,39,28,n,n,n
N#CCCn1cc(C(=O)N2CCOCC2)c(-c2ccc3c(c2)OCCO3)n1,n,n,n,25,n,n,n
CC(C)NC(=O)N(C)C[C@@H]1Oc2c(NC(=O)CCCCCC(=O)Nc3ccccc3N)cccc2C(=O)N([C@H](C)CO)C[C@@H]1C,x,x,n,x,x,x,x
O=C(C[C@@H]1C[C@H]2c3cc(NC(=O)Nc4ccccc4F)ccc3O[C@H]2[C@H](CO)O1)NCCc1ccccc1,x,x,n,x,x,x,x
COc1ccc(Cn2c(N)c(C#N)c3nc4ccccc4nc32)cc1,n,n,x,36.6,n,n,n
CC1=NN(c2ccc(C)c(C)c2)C(=O)/C1=C/c1ccc2c(c1)n(C)c(=O)n2C,n,n,x,52.8,n,n,31.4
COc1cc2c(cc1OC)C(=O)C(c1ccc3c(c1)OCO3)CC2 (configuration not stated),n,n,x,n,n,n,x
C[C@@H]1CCCCO[C@@H](CN(C)Cc2ccc3c(c2)OCO3)[C@H](C)CN([C@@H](C)CO)C(=O)c2cc(NC(=O)Nc3ccc4c(c3)OCO4)ccc2O1,x,x,n,x,x,x,x
SMILES,NSD2 inh,UHRF1 MBD2 ctr,Casp6 inh,TDP2 absorb,MBD2 inh,LEDGF integ inh,TDP2 confirm
CCCC(=O)Nc1ccc2c(c1)OC[C@H](C)N(Cc1ccccc1F)C[C@@H](C)[C@@H](OC)CN(C)C2=O,x,x,n,x,x,x,x
Nc1ccc(Br)c2c1C(=O)c1ccccc1C2=O,n,x,x,x,x,x,x
Cc1ccc(-c2csc3nc4ccc(C(=O)NCCO)cc4c(=O)n23)cc1,x,n,x,n,n,n,x
Cc1noc(C)c1NC(=O)Nc1cccc2c1O[C@@H](CN(C)S(=O)(=O)c1cccs1)[C@H](C)CN([C@H](C)CO)C2=O,x,x,n,x,x,x,x
Cc1ccc(-n2nc3c([n+]2[O-])CCc2c-3no[n+]2[O-])cc1,n,n,x,n,n,n,x
CC(C)/C=C1\CCc2c([nH]c3ccccc23)C1=O,n,n,n,n,n,n,x
CCN(CC)c1cc(Cl)c2nonc2c1N,n,n,n,33,n,n,n
CC(C)c1cccc(C(C)C)c1NC(=O)CNCC(O)c1ccccc1 (configuration not stated),n,n,n,25.6,n,n,n
CC(C)C[C@@H](CNCC(=O)[C@H](C)NC(=O)c1[nH]cnc1C(=O)N[C@@H](C)CN)NC(=O)c1nc[nH]c1C(=O)N[C@@H](Cc1ccccc1)C(=O)O,x,n,n,n,n,n,x
CN(C)C(=O)c1cccc(-c2cccc(-c3nc(C(=O)N4CCCCC4)cc4c3[C@@H](CCO)N([S@](=O)C(C)(C)C)C4)c2)c1,x,x,n,x,x,x,x
O=C(N=Nc1c(O)[nH]c2ccc([N+](=O)[O-])cc12)c1ccccc1[N+](=O)[O-],n,n,n,34.7,n,n,n
Cn1c(SCC(=O)Nc2ccc3[nH]c(=O)[nH]c3c2)nnc1-c1ccc(F)cc1,n,n,n,29,n,n,n
O=C(Nc1c(-c2ccccc2)[nH][nH]c1=O)c1ccc2c(c1)OCO2,x,n,n,48,n,n,n
O=C(N=Nc1c(O)n(Cc2ccccc2)c2ccccc12)c1cc2ccccc2cc1O,n,n,n,n,n,n,x
CN1C(=O)/C(=C/c2ccc(C(=O)Nc3ccc(O)cc3C(=O)O)cc2)SC1=S,n,n,n,28,n,n,n
O=S(=O)(c1ccc(S(=O)(=O)N2CCC(O)CC2)cc1)N1CCCC1,n,n,n,24.9,n,n,n
O=C(c1cc(COc2cccc3cnccc23)on1)N1CCC(c2ccccc2Cl)C1 (configuration not stated),n,n,n,25.2,n,n,n
CCNC(=O)Nc1ccc2c(c1)C(=O)N(C)[C@H]1CC[C@@H](CC(=O)NCCOC)O[C@H]1CO2,x,x,n,x,x,x,x
CC(C)N(Cc1ccccc1)C(=S)NC(=O)C1(C)CC1(Cl)Cl (configuration not stated),n,n,n,25,n,n,n
CCOC(=O)c1c(S(=O)(=O)NCC(=O)Nc2ccccc2F)c(C)n(C)c1C,n,n,n,25,n,n,n
COC(=O)c1cccc(-n2nnnc2SCC(=O)Nc2nc3c(s2)CCCC3)c1,n,n,x,47.9,n,n,n
O=C(NCCNC(=O)c1ccco1)c1ccc(F)cc1,n,n,n,n,n,n,x
C/C=C/c1ccc2c(c1)O[C@@H](CN(C)C(=O)Nc1ccc(C(F)(F)F)cc1)[C@@H](C)CN([C@@H](C)CO)S2(=O)=O,x,x,n,x,x,x,x
Cc1sc2ncnc(N(C)CCc3ccccn3)c2c1C,n,n,n,26.1,n,n,n
O=c1[nH]c(=O)n(C(c2ccccc2)c2ccccc2)cc1Br,n,n,n,n,n,n,x
Cc1cc(NC(=O)Nc2cc(C)nn2-c2ccccc2)n(-c2ccccc2)n1,n,n,x,n,n,n,x
C[C@H](O)C#Cc1ccc2c(c1)O[C@@H](CN(C)C(=O)C1CC1)[C@@H](C)CN([C@@H](C)CO)S2(=O)=O,x,x,n,x,x,x,x
Cc1ccc(OCC(=O)Nc2cc(S(=O)(=O)N3CCOCC3)ccc2N2CCCC2)cc1,n,n,n,n,n,n,x
